The values below come from ChEMBL document CHEMBL1134284, “The biological effects of structural variation at the meta position of the aromatic rings and at the end of the alkenyl chain in the alkenyldiarylmethane series of non-nucleoside reverse transcriptase inhibitors” (J Med Chem, 2001).

Data set [1] has as its system Human immunodeficiency virus type 1 (RF/HAT ISOLATE). The experiment in a line: Inhibitory concentration for cytopathicity of HIV-1RF in CEM-SS cells. It counts as functional, organism-based. The conditions noted are these: Human immunodeficiency virus 1, RF. A digest of the protocol:
(§1)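 CEM-SS cells kept in RPMI 1640 with 10% heat-inactivated FBS, 2 mM glutamine, penicillin/streptomycin. Microtiter assay with cytopathic HIV-1 RF, or mock infection for toxicity. Viability read by MTS/phenazine ethosulfate reduction (absorbance 490 nm) 6 days after infection. […] Triplicate.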
On the technique in general: Protection from cytopathic effect is a common read-out in antiviral testing.

A further data set deals with CEM-SS. The experiment in a line: Concentration required for cytotoxicity against mock infected CEM-SS cells. The note with it: Homo sapiens. It counts as functional. A digest of the protocol:
as §1

Data set [2] deals with Human immunodeficiency virus type 1 reverse transcriptase (Human immunodeficiency virus 1, UniProt Q72547). The experiment in a line: Inhibitory activity against HIV-1 Reverse Transcriptase with rCdG as the template primer. A digest of the protocol:
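Cell-free assay with purified recombinant HIV-1 RT (p66/p51 dimer). Activity measured as [32P]GTP incorporation into the poly(rC)/oligo(dG) homopolymer template/primer. IC50 is reported as inhibition of enzyme activity.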

Data set [3] in a line: Ratio of CC50/EC50 was determined. It counts as cell-based. The conditions noted are these: human, CEM-SS cells; read-out: TI. A digest of the protocol:
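HIV-1 RF–infected CEM-SS cells (RPMI 1640, 10% heat-inactivated FBS, 2 mM glutamine, penicillin/streptomycin), plus mock-infected CEM-SS in parallel. Cell killing and viability were read by MTS/phenazine ethosulfate reduction at 490 nm 6 days after infection. […] Index = CC50 ÷ EC50. Triplicate tests.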

Molecules are shown by their SMILES.

In general, EC50 refers to the concentration giving half of the maximal effect. The low end stands for greater potency, the high end for weaker potency. The CC50 is the concentration at which the toxic effect on the cells reaches its halfway point. A higher CC50 goes with better tolerance by the cells. What is called IC50 is the concentration that gives 50% inhibition. A low value points to inhibition by little substance. In the case of `COC(=O)CCCC=C(c1cc(C(=O)OC)c(OC)c(C(F)(F)F)c1)c1cc(C(=O)OC)c(OC)c(C(F)(F)F)c1`, in data set [1], a half-maximal effect (EC50) was put at 14.3 µM. This compound showed a CC50 with CEM-SS of 17.2 µM. Moreover, in data set [2], the IC50 is more than 200 µM. In addition, the selectivity ratio in data set [3] stood at 1.2.
In the data set with CEM-SS, `CCCCCC=C(c1cc(I)c(OC)c(C(=O)OC)c1)c1cc(I)c(OC)c(C(=O)OC)c1` gave a CC50 of more than 316 µM.
Turning to `C#CCCCC=C(c1cc(Br)c(OC)c(C(=O)OC)c1)c1cc(Br)c(OC)c(C(=O)OC)c1`, the response in data set [1] was half-maximal at 4.7 µM (EC50). Further, the CC50 in the data set with CEM-SS was more than 200 µM. Besides, in data set [2], the midpoint of inhibition, the IC50, lay at 6 µM. Besides, in data set [3], the selectivity ratio was more than 43.
Take `COC(=O)c1cc(C(=CCCC[S+](C)[O-])c2cc(Cl)c(OC)c(C(=O)OC)c2)cc(Cl)c1OC` (configuration not stated): the EC50 in data set [1] amounted to 11.7 µM. The compound further had a CC50 in the data set with CEM-SS of 36.9 µM. For the same compound, the selectivity ratio in data set [3] stood at 3.15.
For `C=CCCCC=C(c1cc(Cl)c(OC)c(C(=O)OC)c1)c1cc(Cl)c(OC)c(C(=O)OC)c1`, the EC50 in data set [1] worked out at 13 µM. Also, the CC50 with CEM-SS was more than 200 µM. Moreover, the IC50 in data set [2] was 258 µM. In data set [3], the selectivity ratio was more than 15.
In the data set on CEM-SS, `CCCCCC=C(c1cc(F)c(OC)c(C(=O)OC)c1)c1cc(F)c(OC)c(C(=O)OC)c1` gave a CC50 of 13.4 µM.
`CCOC(=O)CCCC=C(c1cc(C)c(OC)c(C(=O)OC)c1)c1cc(C)c(OC)c(C(=O)OC)c1` showed an EC50 in data set [1] of 0.03 µM. In addition, the CC50 in the data set with CEM-SS was 8.91 µM. This compound also yielded an IC50 in data set [2] of 0.181 µM. The selectivity ratio in data set [3] came out at 297.
In turn, `COC(=O)c1cc(C(=CCCCC(=O)N(C)C)c2cc(Cl)c(OC)c(C(=O)OC)c2)cc(Cl)c1OC` had an EC50 in data set [1] of 0.38 µM. The compound further yielded a CC50 with CEM-SS of 2.65 µM. The same compound returned an IC50 in data set [2] of 0.687 µM. For the same compound, the selectivity ratio in data set [3] came out at 6.94.
In the case of `CCCCCC=C(c1ccc(OC)c(C(=O)OC)c1)c1ccc(OC)c(C(=O)OC)c1`, it took 14 µM to reach half-maximal cytotoxicity with CEM-SS (CC50).
`COC(=O)NCCC=C(c1cc(C)c(OC)c(C(=O)OC)c1)c1cc(C)c(OC)c(C(=O)OC)c1`: the EC50 in data set [1] amounted to 0.21 µM. Further, the CC50 with CEM-SS is 12.4 µM. For the same compound, in data set [2], the midpoint of inhibition, the IC50, lay at 4.93 µM. Further, the selectivity ratio in data set [3] came to 59.
For `COC(=O)CCCC=C(c1cc(C)c(OC)c(C(=O)OC)c1)c1cc(C)c(OC)c(C(=O)OC)c1` the same measures were 0.25 µM, 6 µM, less than 1 µM and 24.
The corresponding values for `COC(=O)NCCC=C(c1cc(Br)c(OC)c(C(=O)OC)c1)c1cc(Br)c(OC)c(C(=O)OC)c1` are 0.2 µM, 8.1 µM, 2.39 µM and 40.5.
`COC(=O)CCCC=C(c1cc(F)c(OC)c(C(=O)OC)c1)c1cc(F)c(OC)c(C(=O)OC)c1` had a 50% effective concentration (EC50) in data set [1] of 1.9 µM. Also, in the data set with CEM-SS, it took 68.3 µM to reach half-maximal cytotoxicity (CC50). Also, in data set [3], the selectivity ratio worked out at 36.
Take `COC(=O)c1cc(C(=CCCCc2ccccc2)c2cc(Br)c(OC)c(C(=O)OC)c2)cc(Br)c1OC`: the EC50 in data set [1] is 13.1 µM. For the same compound, the CC50 in the data set on CEM-SS was more than 200 µM. Besides, the IC50 in data set [2] is more than 100 µM. Further, the selectivity ratio in data set [3] is more than 15.
For the compound `COC(=O)c1cc(C(=CCCCC(=O)N2CCCCC2)c2cc(C)c(OC)c(C(=O)OC)c2)cc(C)c1OC`, in data set [1], the midpoint of the response, the EC50, lay at 5.37 µM. In the data set on CEM-SS, this compound displayed a CC50 of 14.7 µM. The compound also gave an IC50 in data set [2] of 7.12 µM. In addition, in data set [3], the selectivity ratio was 2.74.
Take `COC(=O)c1cc(C(=CCCCC(=O)SC)c2cc(Cl)c(OC)c(C(=O)OC)c2)cc(Cl)c1OC`: in data set [1], the EC50 came to 2.42 µM. Besides, the CC50 in the data set with CEM-SS turned out to be 12.5 µM. For the same compound, the selectivity ratio in data set [3] is 5.15.
On to `COC(=O)NCCC=C(c1cc(Cl)c(OC)c(C(=O)OC)c1)c1cc(Cl)c(OC)c(C(=O)OC)c1`, for which, in data set [1], the EC50 was determined as 1.22 µM. The compound also gave a CC50 with CEM-SS of 12.4 µM. For the same compound, in data set [2], the IC50 was 4.43 µM. The selectivity ratio in data set [3] is 10.2.
For `CCCCCC=C(c1cc(Cl)c(OC)c(C(=O)OC)c1)c1cc(Cl)c(OC)c(C(=O)OC)c1`, the response in data set [1] was half-maximal at 16 µM (EC50). For the same compound, in the data set on CEM-SS, the CC50 was more than 29.1 µM. Moreover, the selectivity ratio in data set [3] is more than 1.8.
In the case of `COC(=O)c1cc(C(=CCCCC(=O)N(C)C)c2cc(C)c(OC)c(C(=O)OC)c2)cc(C)c1OC`, it took 1.51 µM to reach a half-maximal effect in data set [1] (EC50). For the same compound, the CC50 with CEM-SS is 7.4 µM. The same compound returned an IC50 in data set [2] of 5.65 µM. Moreover, the selectivity ratio in data set [3] was determined as 4.91.
`COC(=O)c1cc(C(=CCCCc2ccccc2)c2cc(Cl)c(OC)c(C(=O)OC)c2)cc(Cl)c1OC` came in with an EC50 in data set [1] of 1.7 µM. For the same compound, the CC50 in the data set with CEM-SS is more than 200 µM. The same compound yielded an IC50 in data set [2] of more than 100 µM. Besides, the selectivity ratio in data set [3] is more than 43.
For `COC(=O)c1cc(C(=CCCCC(=O)OC(C)C)c2cc(Cl)c(OC)c(C(=O)OC)c2)cc(Cl)c1OC`, a half-maximal effect in data set [1] (EC50) was put at 0.84 µM. This compound also returned a CC50 in the data set on CEM-SS of 36.1 µM. The compound further had an IC50 in data set [2] of more than 100 µM. The selectivity ratio in data set [3] turned out to be 42.9.
For the compound `C=CCCCC=C(c1cc(Br)c(OC)c(C(=O)OC)c1)c1cc(Br)c(OC)c(C(=O)OC)c1`, a half-maximal response in data set [1] (EC50) required 8.2 µM. Moreover, the cytotoxic concentration (CC50) in the data set on CEM-SS was more than 200 µM. In data set [2], half-maximal inhibition (IC50) required 99 µM. Besides, in data set [3], the selectivity ratio is more than 24.
With `COC(=O)c1cc(C(=CCCCC(=O)OC(C)C)c2cc(Br)c(OC)c(C(=O)OC)c2)cc(Br)c1OC`, a half-maximal effect in data set [1] (EC50) was put at 4.33 µM. Besides, the CC50 with CEM-SS was found to be 16.4 µM. In data set [2], this compound registered an IC50 of 70.8 µM. In data set [3], the selectivity ratio stood at 3.79.
For `COC(=O)c1cc(C(=CCCCC(=O)OCC[Si](C)(C)C)c2cc(C)c(OC)c(C(=O)OC)c2)cc(C)c1OC` the same measures were 95.4 µM, more than 200 µM, more than 100 µM and more than 2.1.
In the data set on CEM-SS, `COC(=O)c1cc(C(=CCCCC(OC)OC)c2cc(Cl)c(OC)c(C(=O)OC)c2)cc(Cl)c1OC` displayed a CC50 of 18.1 µM. In data set [2], the IC50 was more than 100 µM.
Consider `COC(=O)c1cc(C(=CCCN2CCOC2=O)c2cc(Br)c(OC)c(C(=O)OC)c2)cc(Br)c1OC`, for which the EC50 in data set [1] came to 0.02 µM. In the data set on CEM-SS, this compound gave a CC50 of 1.95 µM. Moreover, the IC50 in data set [2] was found to be 0.499 µM. In addition, the selectivity ratio in data set [3] is 104.
Regarding `COC(=O)c1cc(C(=CCCN2CCOC2=O)c2cc(Cl)c(OC)c(C(=O)OC)c2)cc(Cl)c1OC`, a half-maximal effect in data set [1] (EC50) was put at 2.15 µM. In addition, the CC50 in the data set on CEM-SS is 13 µM. Also, the IC50 in data set [2] stood at 9.47 µM. The selectivity ratio in data set [3] turned out to be 6.02.
The corresponding values for `COC(=O)c1cc(C(=CCCCSC)c2cc(Cl)c(OC)c(C(=O)OC)c2)cc(Cl)c1OC` are 5.31 µM, more than 20 µM, more than 100 µM and more than 3.77.
The corresponding values for `CCCOC(=O)CCCC=C(c1cc(Br)c(OC)c(C(=O)OC)c1)c1cc(Br)c(OC)c(C(=O)OC)c1` are 1.14 µM, more than 20 µM, 9.15 µM and more than 17.5.
For `CCSC(=O)CCCC=C(c1cc(Cl)c(OC)c(C(=O)OC)c1)c1cc(Cl)c(OC)c(C(=O)OC)c1`, in data set [1], it took 3.95 µM to reach a half-maximal effect (EC50). It took 12.6 µM to reach half-maximal cytotoxicity with CEM-SS (CC50). Moreover, in data set [3], the selectivity ratio amounted to 3.2.
`C#CCCCC=C(c1cc(Cl)c(OC)c(C(=O)OC)c1)c1cc(Cl)c(OC)c(C(=O)OC)c1`: a half-maximal response in data set [1] (EC50) required 1.3 µM. Besides, in the data set with CEM-SS, the CC50 was 42.7 µM. The selectivity ratio in data set [3] was 33.
